Assay results from ChEMBL document CHEMBL1131314, “New cyclooxygenase-2/5-lipoxygenase inhibitors. 1. 7-tert-buty1-2,3-dihydro-3,3-dimethylbenzofuran derivatives as gastrointestinal safe antiinflammatory and analgesic agents: discovery and variation of the 5-keto substituent” (J Med Chem, 1998).

Key:
[1] = target: T1, Prostaglandin G/H synthase 2 (Homo sapiens, UniProt P35354)
T1 sequence (P35354 whole entry): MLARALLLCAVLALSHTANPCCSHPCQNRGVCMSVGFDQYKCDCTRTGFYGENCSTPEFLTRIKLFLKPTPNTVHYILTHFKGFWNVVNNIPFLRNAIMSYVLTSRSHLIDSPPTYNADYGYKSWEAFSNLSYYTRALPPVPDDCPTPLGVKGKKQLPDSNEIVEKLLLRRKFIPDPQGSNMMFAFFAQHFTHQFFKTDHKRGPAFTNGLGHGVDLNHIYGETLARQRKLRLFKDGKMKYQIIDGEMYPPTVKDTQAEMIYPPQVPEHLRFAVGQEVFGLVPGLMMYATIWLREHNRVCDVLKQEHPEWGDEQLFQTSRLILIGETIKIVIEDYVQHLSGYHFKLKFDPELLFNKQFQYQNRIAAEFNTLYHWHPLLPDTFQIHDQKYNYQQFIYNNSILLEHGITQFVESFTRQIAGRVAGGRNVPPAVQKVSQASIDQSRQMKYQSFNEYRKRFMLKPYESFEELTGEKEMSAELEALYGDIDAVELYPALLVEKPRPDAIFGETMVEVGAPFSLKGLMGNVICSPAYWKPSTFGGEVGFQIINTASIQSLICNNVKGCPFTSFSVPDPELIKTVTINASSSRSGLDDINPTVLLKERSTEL

[2] = target: T2, Prostaglandin G/H synthase 1 (Homo sapiens, UniProt P23219); assay: Concentration (in uM) to inhibit 50% of Prostaglandin G/H synthase 1 (COX-1) and is expressed in IC50.
Summary of the method: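 Human platelet microsomal fraction as enzyme, stored at -70 °C. Run 5 min at 37 °C, started by enzyme, stopped with HCl. PGF2α read by EIA, duplicates. IC50 taken from the percent-inhibition versus concentration curve.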

Mus musculus [3] = assay: % reduction in phenylquinone-induced abdominal constriction (PAC) at po (peroral) dose of 70 mg/kg in mice; format: functional, Abdomen
[4] = target: T2, Prostaglandin G/H synthase 1; assay: Tested for selectivity for inhibition of human platelet derived COX-1 and recombinant human COX-2
Summary of the method: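 COX-1 was microsomes from human platelet concentrate and COX-2 was a sonicated lysate of Sf9 cells infected with baculovirus carrying human COX-2 cDNA. Each enzyme was added to AA (33 µM) and SnCl2 (0.5 mg/mL) in 50 mM Tris-HCl pH 7.5 and run 5 min at 37 °C, then stopped with HCl. PGF2α was measured by EIA, in duplicate. The value is IC50 COX-1/IC50 COX-2.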

Rattus norvegicus = assay: Carrageenan paw edema index (CPE index) as ratio of the reduction in paw volume relative to tebufelone at a po (peroral) dose of 50 mg/kg.; format: functional
Mus musculus [5] = organism: Mus musculus; assay: The compound was tested for the concentration to inhibit 50% of phenylquinone-induced abdominal constriction (PAC).; format: functional; details: Abdomen
[6] = target: Arachidonate 5-lipoxygenase (Rattus norvegicus); assay: The compound was tested for the concentration (in uM) to inhibit 50% of 5-Lipoxygenase (5-LOX) and is expressed in IC50.
Mus musculus [7] = assay: Compound was tested for % reduction in phenylquinone-induced abdominal constriction (PAC) at po (peroral) dose of 70 mg/kg in mice; format: functional; details: Abdomen

T2 sequence (P23219 whole entry): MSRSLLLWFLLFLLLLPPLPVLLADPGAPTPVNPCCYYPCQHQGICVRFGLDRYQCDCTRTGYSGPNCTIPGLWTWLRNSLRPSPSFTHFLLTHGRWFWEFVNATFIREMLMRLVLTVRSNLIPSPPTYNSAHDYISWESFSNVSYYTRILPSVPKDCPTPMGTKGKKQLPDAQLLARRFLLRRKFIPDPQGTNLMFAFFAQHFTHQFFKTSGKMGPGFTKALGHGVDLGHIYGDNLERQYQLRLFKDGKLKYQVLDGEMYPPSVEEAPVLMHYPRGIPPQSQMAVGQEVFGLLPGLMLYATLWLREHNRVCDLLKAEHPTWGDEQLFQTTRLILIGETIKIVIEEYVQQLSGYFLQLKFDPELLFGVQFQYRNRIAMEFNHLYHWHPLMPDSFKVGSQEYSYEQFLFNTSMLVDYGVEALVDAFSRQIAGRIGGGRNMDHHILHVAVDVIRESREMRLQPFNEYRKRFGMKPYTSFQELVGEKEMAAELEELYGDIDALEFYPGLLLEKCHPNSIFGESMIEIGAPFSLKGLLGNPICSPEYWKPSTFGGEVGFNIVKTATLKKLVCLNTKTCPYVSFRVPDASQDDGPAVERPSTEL

| Compound | IC50 [1] [nM] | IC50 [2] [nM] | CPE index (Rattus norvegicus) | also measured |
| --- | --- | --- | --- | --- |
| C#CCCCC(=O)c1cc(C(C)(C)C)c(O)c(C(C)(C)C)c1 [TEBUFELONE] | 100 | 250 | – | – |
| CC(C)(C)c1cc(C(=O)CSCC2CC2)cc2c1OCC2(C)C | 400 | 650 | 0.62 | Reduction (Mus musculus [3]): 54%; Selectivity [4]: 1.6 |
| CC(C)(C)c1cc(C(=O)c2ccc(F)cc2)cc2c1OCC2(C)C | – | – | 0.52 | – |
| C[S+]([O-])CC(=O)c1cc(C(C)(C)C)c2c(c1)C(C)(C)CO2 (centres undefined) | – | – | 1.01 | ED50 (Mus musculus [5]): 20 mg/kg |
| CC(C)(C)c1cc(C(=O)c2ccccc2Cl)cc2c1OCC2(C)C | – | – | 0 | – |
| CC(C)(C)c1cc(C(=O)C2CCCC2)cc2c1OCC2(C)C | – | – | 0.65 | Reduction (Mus musculus [3]): 56% |
| CC(C)(C)C(=O)c1cc(C(C)(C)C)c2c(c1)C(C)(C)CO2 | – | – | 0.3 | – |
| CC(C)(C)c1cc(C(=O)C[S+]([O-])CC2CC2)cc2c1OCC2(C)C (centres undefined) | 4000 | 20000 | 0.04 | Selectivity [4]: 5 |
| COCCOCC(=O)c1cc(C(C)(C)C)c2c(c1)C(C)(C)CO2 | – | – | 0.52 | – |
| CC(C)(C)c1cccc2c1OCC2(C)C | – | – | 0.31 | – |
| CC(C)CCCC(=O)c1cc(C(C)(C)C)c2c(c1)C(C)(C)CO2 | 4500 | 15000 | 0.36 | Selectivity [4]: 3.3; IC50 [6]: 15000 nM |
| CC(O)c1cc(C(C)(C)C)c2c(c1)C(C)(C)CO2 (centres undefined) | – | – | 0 | – |
| CC(=O)SCC(=O)c1cc(C(C)(C)C)c2c(c1)C(C)(C)CO2 | – | – | 0.95 | Reduction (Mus musculus [3]): 64% |
| CCC(=O)c1cc(C(C)(C)C)c2c(c1)C(C)(C)CO2 | – | – | 1.14 | ED50 (Mus musculus [5]): 20 mg/kg |
| CC(C)(C)c1cc(C(=O)C2CC2)cc2c1OCC2(C)C | – | – | 0.67 | Reduction (Mus musculus [3]): 85% |
| CC(=O)OCC(=O)c1cc(C(C)(C)C)c2c(c1)C(C)(C)CO2 | – | – | 0.21 | – |
| CC(C)(C)c1cc(C(=O)CC2CC2)cc2c1OCC2(C)C | – | – | 1.06 | – |
| CSCC(=O)c1cc(C(C)(C)C)c2c(c1)C(C)(C)CO2 | – | – | 1.77 | Reduction (Mus musculus [3]): 35% |

| Compound | IC50 [1] [nM] | IC50 [2] [nM] | CPE index (Rattus norvegicus) | also measured |
| --- | --- | --- | --- | --- |
| CC(C)(C)c1cc(C(=O)CS(C)(=O)=O)cc2c1OCC2(C)C | – | – | 0 | – |
| C#CCCCC(=O)c1cc(C(C)(C)C)c2c(c1)C(C)(C)CO2 | 15 | 60 | – | – |
| CN(CC(=O)c1cc(C(C)(C)C)c2c(c1)C(C)(C)CO2)CC1CC1 | 2500 | 30000 | 0.38 | – |
| CC(=O)c1cc(C(C)(C)C)c2c(c1)C(C)(C)CO2 | – | – | 0.92 | Reduction (Mus musculus [3]): 78% |
| CC(C)(C)c1cc(C(=O)CCC2CC2)cc2c1OCC2(C)C | – | – | 0.18 | Reduction (Mus musculus [3]): 58% |
| CCCC(=O)c1cc(C(C)(C)C)c2c(c1)C(C)(C)CO2 | 95 | 95 | – | Reduction (Mus musculus [3]): 85% |
| CC(C)(C)c1cc(C(=O)/C=C/CC2CC2)cc2c1OCC2(C)C | 250 | 800 | 0.18 | – |
| CN(C)CCC(=O)c1cc(C(C)(C)C)c2c(c1)C(C)(C)CO2 | – | – | 0.32 | – |
| CCCCCC(=O)c1cc(C(C)(C)C)c2c(c1)C(C)(C)CO2 | 90 | > 10000 | 0.4 | Selectivity [4]: > 111 |
| CC(C)=CC(=O)c1cc(C(C)(C)C)c2c(c1)C(C)(C)CO2 | – | – | 1.22 | Reduction (Mus musculus [3]): 50% |
| CC(C)(C)c1cc(C(=O)CCCC2CC2)cc2c1OCC2(C)C | 220 | 7000 | – | – |
| CCCCC(=O)c1cc(C(C)(C)C)c2c(c1)C(C)(C)CO2 | 40 | 2000 | – | – |
| CC(C)(C)c1cc(C(=O)CS(=O)(=O)CC2CC2)cc2c1OCC2(C)C | 2000 | 5000 | 0 | Selectivity [4]: 2.5 |
| CC(C)(C)c1cc(C(=O)c2ccccc2)cc2c1OCC2(C)C | 7 | 150 | – | Reduction (Mus musculus [3]): 34% |
| CC(C)(Cl)CC(=O)c1cc(C(C)(C)C)c2c(c1)C(C)(C)CO2 | 100 | 1000 | 1.2 | ED50 (Mus musculus [7]): 16 mg/kg; IC50 [6]: 8000 nM |
| CSCCC(=O)c1cc(C(C)(C)C)c2c(c1)C(C)(C)CO2 | – | – | 0.7 | – |
| CC(C)(C)c1cc(C(=O)C2CCCCC2)cc2c1OCC2(C)C | – | – | 0.36 | – |
| CC(C)C(=O)c1cc(C(C)(C)C)c2c(c1)C(C)(C)CO2 | – | – | 1.25 | ED50 (Mus musculus [5]): 22 mg/kg |
